Experimental data reported in ChEMBL document CHEMBL2086328, “¹⁸F-labeled 2-phenylquinoxaline derivatives as potential positron emission tomography probes for in vivo imaging of β-amyloid plaques” (Eur J Med Chem, 2012).
Blank lines part the entries; values can stand above or below the molecule they belong to. Active and inactive are the calls of the source. The calls are words filed in the database; no cut-off is given here.

How the values were obtained:
Brain [1] = test: Biodistribution in ICR mouse brain at 370 kBq, iv after 2 mins by gamma counting; format: ADME, organism-based; settings: in vivo
Method in brief: (§1)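 Male ICR mice (five weeks, 20–22 g), tail-vein injection of 18F tracer in 0.1 mL saline with 10% EtOH. Killed by decapitation at set times, n = 5 per time point. Organs removed, weighed and gamma-counted; %ID/g wet tissue from comparison with diluted aliquots of injected dose; mean ± SD.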

[2] = Displacement of [125I]IMPY from amyloid beta (1 to 42) after 2 hrs by gamma counting
Method in brief: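 Competition binding against [125I]IMPY (radiochemical purity >95%) on Aβ1-42 aggregates with 1% BSA solution; inhibitor 10^-4–10^-9.5 M; 37 °C, 2 h. Free and bound separated by vacuum filtration on GF/B filters, three PBS washes (0.02 M, pH 7.4, room temperature); filters gamma-counted. Three repeats; IC50 fitted, Ki from Cheng–Prusoff.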

[3] = Binding affinity to beta-amyloid
[4] = Lipophilicity, log D of the compound; format: physicochemical; settings: octanol/water
Method in brief: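 18F tracer (740 kBq) in 3 g n-octanol plus 3 g PBS (0.05 M, pH 7.4). Vortexed 3 min at room temperature, centrifuged 5 min at 3000 rpm; weighed samples from octanol and buffer layers counted.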

Brain [5] = test: Ratio of drug level in ICR mouse brain after 2 mins to ICR mouse brain after 60 mins at 370 kBq, iv; format: ADME, organism-based; settings: in vivo
Method in brief: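 Same intravenous study in ICR mice (370 kBq 18F tracer in saline/10% EtOH, n = 5 per time point). Ratio is brain %ID/g at 2 min divided by brain %ID/g at 60 min post-injection.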

[6] = biological target: Amyloid-beta precursor protein (Homo sapiens) (UniProt P05067); test: Binding affinity to beta-amyloid in normal human brain at 1.85 MBq/[…] after 1 hr by thioflavin-S based autoradiography; settings: 1.85 M, tested as the 18F-labelled form
Chain of Amyloid-beta precursor protein (Homo sapiens) (P05067 whole entry): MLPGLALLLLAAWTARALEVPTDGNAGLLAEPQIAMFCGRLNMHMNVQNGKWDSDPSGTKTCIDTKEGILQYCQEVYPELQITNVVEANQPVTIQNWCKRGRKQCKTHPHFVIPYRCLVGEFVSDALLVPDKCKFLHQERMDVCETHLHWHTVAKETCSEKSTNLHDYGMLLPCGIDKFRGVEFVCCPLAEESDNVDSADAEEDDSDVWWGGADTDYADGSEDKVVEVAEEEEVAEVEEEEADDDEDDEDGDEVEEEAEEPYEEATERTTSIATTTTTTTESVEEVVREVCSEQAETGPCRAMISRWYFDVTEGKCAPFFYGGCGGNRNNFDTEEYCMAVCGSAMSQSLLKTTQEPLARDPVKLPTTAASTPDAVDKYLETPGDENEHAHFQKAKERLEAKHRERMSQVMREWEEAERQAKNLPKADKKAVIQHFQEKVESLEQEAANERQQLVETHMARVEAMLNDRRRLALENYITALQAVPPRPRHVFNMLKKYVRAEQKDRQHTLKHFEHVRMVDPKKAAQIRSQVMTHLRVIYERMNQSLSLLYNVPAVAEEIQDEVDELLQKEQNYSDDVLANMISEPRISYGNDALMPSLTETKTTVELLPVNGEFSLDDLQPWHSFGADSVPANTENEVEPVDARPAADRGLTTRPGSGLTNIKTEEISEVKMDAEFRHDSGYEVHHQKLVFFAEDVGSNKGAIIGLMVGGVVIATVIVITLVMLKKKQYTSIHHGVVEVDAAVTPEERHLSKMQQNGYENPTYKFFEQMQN
Method in brief: (§2)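 Paraffin human temporal-lobe sections (5 µm; AD case or control) deparaffinized through xylene and graded ethanol, then PBS (0.2 M, pH 7.4) for 30 min. Incubated with 18F tracer (1.85 MBq/200 µL), 1 h, room temperature; washed in 40% EtOH, rinsed in water; phosphor plate exposure 2 h.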

Mus musculus = species on record: Mus musculus; test: Binding affinity to beta-amyloid in APPswe/PSEN1 transgenic C57BL6 mouse model brain at 1.85 MBq/[…] after 1 hr by thioflavin-S based autoradiography; settings: 1.85 M, tested as the 18F-labelled form
Method in brief: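 Transgenic mouse brain sections deparaffinized, then incubated with 18F tracer (1.85 MBq/200 µL) for 1 h at room temperature. Washed in 40% EtOH, phosphor-imaged after 2 h exposure. Same sections then stained with 0.125% thioflavin-S in 10% EtOH for 3 min and imaged by fluorescence (excitation 405 nm, long-pass 505 nm).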

[7] = biological target: Amyloid-beta precursor protein (Homo sapiens) (UniProt P05067); test: Binding affinity to beta-amyloid in Alzheimer's disease patient brain at 1.85 MBq/[…] after 1 hr by thioflavin-S based autoradiography; settings: 1.85 M, tested as the 18F-labelled form; method in brief: as §2
Lung [8] = test: Biodistribution in ICR mouse lung at 370 kBq, iv after 30 mins by gamma counting; format: ADME, organism-based; settings: in vivo, 0.5 h; method in brief: as §1
Bone [9] = test: Biodistribution in ICR mouse bone at 370 kBq, iv after 10 mins by gamma counting; format: ADME, organism-based, Bone element; settings: in vivo; method in brief: as §1
Intestine [10] = test: Biodistribution in ICR mouse intestine at 370 kBq, iv after 30 mins by gamma counting; format: ADME, organism-based; settings: in vivo, 0.5 h; method in brief: as §1
Stomach [11] = test: Biodistribution in ICR mouse stomach at 370 kBq, iv after 60 mins by gamma counting; format: ADME, organism-based; settings: in vivo, 1 h; method in brief: as §1
Bone [12] = test: Biodistribution in ICR mouse bone at 370 kBq, iv after 60 mins by gamma counting; format: ADME, organism-based, Bone element; settings: in vivo, 1 h; method in brief: as §1
Brain [13] = test: Biodistribution in ICR mouse brain at 370 kBq, iv after 10 mins by gamma counting; format: ADME, organism-based; settings: in vivo; method in brief: as §1
Blood [14] = test: Biodistribution in ICR mouse blood at 370 kBq, iv after 10 mins by gamma counting; format: ADME, organism-based; settings: in vivo; method in brief: as §1
Liver [15] = test: Biodistribution in ICR mouse liver at 370 kBq, iv after 60 mins by gamma counting; format: ADME, organism-based; settings: in vivo, 1 h; method in brief: as §1
Heart [16] = test: Biodistribution in ICR mouse heart at 370 kBq, iv after 10 mins by gamma counting; format: ADME, organism-based; settings: in vivo; method in brief: as §1
Heart [17] = test: Biodistribution in ICR mouse heart at 370 kBq, iv after 30 mins by gamma counting; format: ADME, organism-based; settings: in vivo, 0.5 h; method in brief: as §1
Lung [18] = test: Biodistribution in ICR mouse lung at 370 kBq, iv after 10 mins by gamma counting; format: ADME, organism-based; settings: in vivo; method in brief: as §1
Spleen [19] = test: Biodistribution in ICR mouse spleen at 370 kBq, iv after 30 mins by gamma counting; format: ADME, organism-based; settings: in vivo, 0.5 h; method in brief: as §1
Brain [20] = test: Biodistribution in ICR mouse brain at 370 kBq, iv after 30 mins by gamma counting; format: ADME, organism-based; settings: in vivo, 0.5 h; method in brief: as §1
Heart [21] = test: Biodistribution in ICR mouse heart at 370 kBq, iv after 60 mins by gamma counting; format: ADME, organism-based; settings: in vivo, 1 h; method in brief: as §1
Spleen [22] = test: Biodistribution in ICR mouse spleen at 370 kBq, iv after 60 mins by gamma counting; format: ADME, organism-based; settings: in vivo, 1 h; method in brief: as §1
Bone [23] = test: Biodistribution in ICR mouse bone at 370 kBq, iv after 30 mins by gamma counting; format: ADME, organism-based, Bone element; settings: in vivo, 0.5 h; method in brief: as §1
Liver [24] = test: Biodistribution in ICR mouse liver at 370 kBq, iv after 10 mins by gamma counting; format: ADME, organism-based; settings: in vivo; method in brief: as §1
Lung [25] = test: Biodistribution in ICR mouse lung at 370 kBq, iv after 2 mins by gamma counting; format: ADME, organism-based; settings: in vivo; method in brief: as §1
Stomach [26] = test: Biodistribution in ICR mouse stomach at 370 kBq, iv after 10 mins by gamma counting; format: ADME, organism-based; settings: in vivo; method in brief: as §1
Intestine [27] = test: Biodistribution in ICR mouse intestine at 370 kBq, iv after 60 mins by gamma counting; format: ADME, organism-based; settings: in vivo, 1 h; method in brief: as §1
Kidney [28] = test: Biodistribution in ICR mouse kidney at 370 kBq, iv after 2 mins by gamma counting; format: ADME, organism-based; settings: in vivo; method in brief: as §1
Spleen [29] = test: Biodistribution in ICR mouse spleen at 370 kBq, iv after 2 mins by gamma counting; format: ADME, organism-based; settings: in vivo; method in brief: as §1
Blood [30] = test: Biodistribution in ICR mouse blood at 370 kBq, iv after 60 mins by gamma counting; format: ADME, organism-based; settings: in vivo, 1 h; method in brief: as §1
Intestine [31] = test: Biodistribution in ICR mouse intestine at 370 kBq, iv after 10 mins by gamma counting; format: ADME, organism-based; settings: in vivo; method in brief: as §1
Bone [32] = test: Biodistribution in ICR mouse bone at 370 kBq, iv after 2 mins by gamma counting; format: ADME, organism-based, Bone element; settings: in vivo; method in brief: as §1
Liver [33] = test: Biodistribution in ICR mouse liver at 370 kBq, iv after 30 mins by gamma counting; format: ADME, organism-based; settings: in vivo, 0.5 h; method in brief: as §1
Heart [34] = test: Biodistribution in ICR mouse heart at 370 kBq, iv after 2 mins by gamma counting; format: ADME, organism-based; settings: in vivo; method in brief: as §1
Kidney [35] = test: Biodistribution in ICR mouse kidney at 370 kBq, iv after 30 mins by gamma counting; format: ADME, organism-based; settings: in vivo, 0.5 h; method in brief: as §1
Blood [36] = test: Biodistribution in ICR mouse blood at 370 kBq, iv after 2 mins by gamma counting; format: ADME, organism-based; settings: in vivo; method in brief: as §1
Lung [37] = test: Biodistribution in ICR mouse lung at 370 kBq, iv after 60 mins by gamma counting; format: ADME, organism-based; settings: in vivo, 1 h; method in brief: as §1
Stomach [38] = test: Biodistribution in ICR mouse stomach at 370 kBq, iv after 30 mins by gamma counting; format: ADME, organism-based; settings: in vivo, 0.5 h; method in brief: as §1
Kidney [39] = test: Biodistribution in ICR mouse kidney at 370 kBq, iv after 10 mins by gamma counting; format: ADME, organism-based; settings: in vivo; method in brief: as §1
Brain [40] = test: Biodistribution in ICR mouse brain at 370 kBq, iv after 60 mins by gamma counting; format: ADME, organism-based; settings: in vivo, 1 h; method in brief: as §1
Intestine [41] = test: Biodistribution in ICR mouse intestine at 370 kBq, iv after 2 mins by gamma counting; format: ADME, organism-based; settings: in vivo; method in brief: as §1
Kidney [42] = test: Biodistribution in ICR mouse kidney at 370 kBq, iv after 60 mins by gamma counting; format: ADME, organism-based; settings: in vivo, 1 h; method in brief: as §1
Liver [43] = test: Biodistribution in ICR mouse liver at 370 kBq, iv after 2 mins by gamma counting; format: ADME, organism-based; settings: in vivo; method in brief: as §1
Blood [44] = test: Biodistribution in ICR mouse blood at 370 kBq, iv after 30 mins by gamma counting; format: ADME, organism-based; settings: in vivo, 0.5 h; method in brief: as §1
Spleen [45] = test: Biodistribution in ICR mouse spleen at 370 kBq, iv after 10 mins by gamma counting; format: ADME, organism-based; settings: in vivo; method in brief: as §1
Stomach [46] = test: Biodistribution in ICR mouse stomach at 370 kBq, iv after 2 mins by gamma counting; format: ADME, organism-based; settings: in vivo; method in brief: as §1

- Drug uptake (Brain [1]): 7.33 % ID/g
- Ki [2]: 2.9 nM
- Ki [3]: 2.87 nM
- logD [4]: 2.41
- Ratio (Brain [5]): 3.9
SMILES: CNc1ccc(/C=C/c2ccc(OCCOCCOCC[18F])nc2)cc1 [FLORBETAPIR F 18]

- Ki [3]: 2.22 nM
SMILES: CNc1ccc(/C=C/c2ccc(OCCOCCOCC[18F])cc2)cc1 [FLORBETABEN F18]

- Activity [6]: inactive
- Activity (Mus musculus): Active
- Ki [2]: 10 nM
- Activity [7]: Active
SMILES: CNc1ccc2nc(-c3ccc(OCCF)cc3)cnc2c1

- Drug uptake (Lung [8]): 3.78 % ID/g
- Drug uptake (Bone [9]): 2.84 % ID/g
- Drug uptake (Intestine [10]): 17.15 %ID
- Drug uptake (Stomach [11]): 2.5 %ID
- Drug uptake (Bone [12]): 6.2 % ID/g
- Drug uptake (Brain [13]): 5.07 % ID/g
- Drug uptake (Blood [14]): 4.68 % ID/g
- Drug uptake (Liver [15]): 5 % ID/g
- Drug uptake (Heart [16]): 4.27 % ID/g
- Drug uptake (Heart [17]): 4.28 % ID/g
- Drug uptake (Lung [18]): 4.36 % ID/g
- Drug uptake (Spleen [19]): 3.35 % ID/g
- Drug uptake (Brain [20]): 3.45 % ID/g
- Drug uptake (Brain [1]): 8.17 % ID/g
- Drug uptake (Heart [21]): 4.24 % ID/g
- Drug uptake (Spleen [22]): 3.04 % ID/g
- Drug uptake (Bone [23]): 5.73 % ID/g
- Drug uptake (Liver [24]): 7.8 % ID/g
- Drug uptake (Lung [25]): 6.38 % ID/g
- Drug uptake (Stomach [26]): 2.55 %ID
- Drug uptake (Intestine [27]): 18.75 %ID
- logD [4]: 3.14
- Drug uptake (Kidney [28]): 9.37 % ID/g
- Drug uptake (Spleen [29]): 4.71 % ID/g
- Drug uptake (Blood [30]): 5.24 % ID/g
- Drug uptake (Intestine [31]): 12.87 %ID
- Drug uptake (Bone [32]): 2.46 % ID/g
- Drug uptake (Liver [33]): 5.37 % ID/g
- Drug uptake (Heart [34]): 6.08 % ID/g
- Drug uptake (Kidney [35]): 4.25 % ID/g
- Drug uptake (Blood [36]): 4.93 % ID/g
- Drug uptake (Lung [37]): 3.77 % ID/g
- Drug uptake (Stomach [38]): 1.84 %ID
- Drug uptake (Kidney [39]): 5.96 % ID/g
- Drug uptake (Brain [40]): 3.17 % ID/g
- Drug uptake (Intestine [41]): 9.63 %ID
- Drug uptake (Kidney [42]): 3.79 % ID/g
- Ratio (Brain [5]): 2.58
- Drug uptake (Liver [43]): 9.5 % ID/g
- Drug uptake (Blood [44]): 5.09 % ID/g
- Drug uptake (Spleen [45]): 3.87 % ID/g
- Drug uptake (Stomach [46]): 1.81 %ID
SMILES: CNc1ccc2nc(-c3ccc(OCC[18F])cc3)cnc2c1
